Reference: ChEMBL document CHEMBL1127791, “Design, synthesis, and biological evaluation of cosalane, a novel anti-HIV agent which inhibits multiple features of virus reproduction” (J Med Chem, 1994)

Legend:
[1] = tested on: B(EBV+); assay: Effective concentration required for antiviral activity against B(EBV+) cell line of AA5 cells of Human by XTT assay; type: functional, cell-based
In short: (§1)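 Human T, B or macrophage-type cell lines were infected with HIV-1 RF in complete RPMI medium with serially diluted drug and cultured 6 days at 37 °C. Inhibition was read by XTT in cytopathically infected cells, or by supernatant RT activity or p24 ELISA in noncytopathically infected cells. EC₅₀ was calculated.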

[2] = tested on: CEM-SS; assay: Effective concentration required for antiviral activity against HIV strain IIIB in CEM-SS cells by XTT assay; type: functional, cell-based; settings: Homo sapiens
In short: (§2)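 CEM-SS cells, 5000/well in RPMI 1640 with 5% FBS, 2 mM L-glutamine and gentamycin, were infected with each HIV strain at MOI 0.01 with serially diluted drug. They were incubated 6 days at 37 °C in 5% CO₂. Viability was read by XTT, and EC₅₀ for protection from virus-induced killing was calculated.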

[3] = tested on: CEM-SS; assay: Effective concentration required for antiviral activity against T cell line of CEM-SS cells of Human by XTT assay; type: functional, cell-based; in short: as §1
[4] = tested on: BxT; assay: Effective concentration required for antiviral activity against BxT cell line of 174xCEM cells of Human by XTT assay; type: functional, cell-based; in short: as §1
[5] = tested on: Human immunodeficiency virus; assay: Effective concentration required for antiviral activity against HIV strain G by XTT assay; type: functional, organism-based; settings: Human immunodeficiency virus 1; in short: as §2
[6] = tested on: Human immunodeficiency virus; assay: Effective concentration required for antiviral activity against HIV strain LAV by XTT assay; type: functional, organism-based; settings: Human immunodeficiency virus 1; in short: as §2
[7] = tested on: Human immunodeficiency virus; assay: Effective concentration required for antiviral activity against HIV strain MCK by XTT assay; type: functional, organism-based; settings: Human immunodeficiency virus 1; in short: as §2
[8] = tested on: Human immunodeficiency virus; assay: Effective concentration required for antiviral activity against HIV strain MN by XTT assay; type: functional, organism-based; settings: Human immunodeficiency virus 1; in short: as §2
[9] = tested on: Human immunodeficiency virus; assay: Effective concentration required for antiviral activity against HIV strain PM16 by XTT assay; type: functional, organism-based; settings: Human immunodeficiency virus 1; in short: as §2
[10] = tested on: Human immunodeficiency virus; assay: Effective concentration required for antiviral activity against HIV strain SKI by XTT assay; type: functional, organism-based; settings: Human immunodeficiency virus 1; in short: as §2
[11] = tested on: Human immunodeficiency virus; assay: Effective concentration required for antiviral activity against HIV strain VIHU (nonsyncytia inducing) by XTT assay; type: functional, organism-based; settings: Human immunodeficiency virus 1
[12] = tested on: Human immunodeficiency virus; assay: Effective concentration required for antiviral activity against HIV strain WEJO (syncytia inducing) by XTT assay; type: functional, organism-based; settings: Human immunodeficiency virus 1
[13] = tested on: Human immunodeficiency virus; assay: Effective concentration required for antiviral activity against HIV strain WOME (syncytia inducing) by XTT assay; type: functional, organism-based; settings: Human immunodeficiency virus 1
[14] = tested on: Human immunodeficiency virus 2; assay: Effective concentration required for antiviral activity against HIV strain MS (HIV-2) by XTT assay; type: functional, organism-based; in short: as §2
[15] = tested on: Human immunodeficiency virus; assay: Effective concentration required for antiviral activity against HIV strain 205 by XTT assay; type: functional, organism-based; settings: Human immunodeficiency virus 1; in short: as §2
[16] = tested on: Human immunodeficiency virus; assay: Effective concentration required for antiviral activity against HIV strain 214 by XTT assay; type: functional, organism-based; settings: Human immunodeficiency virus 1; in short: as §2
[17] = tested on: Human immunodeficiency virus; assay: Effective concentration required for antiviral activity against HIV strain A17 (pyridinone-resistant strain) by XTT assay; type: functional, organism-based; settings: Human immunodeficiency virus 1; in short: as §2
[18] = tested on: Human immunodeficiency virus; assay: Effective concentration required for antiviral activity against HIV strain BAKI (syncytia inducing) by XTT assay; type: functional, organism-based; settings: Human immunodeficiency virus 1
[19] = tested on: Human immunodeficiency virus; assay: Effective concentration required for antiviral activity against HIV strain G9106 (AZT-resistant strain) by XTT assay; type: functional, organism-based; settings: Human immunodeficiency virus 1; in short: as §2
[20] = tested on: MT4; assay: Effective concentration required for antiviral activity against T (HTLV-1+)cell line of MT-4 cells of Human by XTT assay; type: functional, cell-based; in short: as §1
[21] = tested on: MT2; assay: Effective concentration required for antiviral activity against HIV strain IIIB in MT-2 cells by XTT assay; type: functional, cell-based; settings: Homo sapiens
In short: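 HIV-1 IIIB was tested in MT-2 cells in a microtiter XTT cytopathicity assay. Serially diluted drug was added to cells infected at MOI 0.01 and incubated 6 days at 37 °C in 5% CO₂. EC₅₀ for cellular protection was calculated from XTT viability.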

[22] = tested on: PBL; assay: Effective concentration required for antiviral activity against lymphocyte cell line of PBL cells of Human by […]; type: functional, cell-based
In short: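 PHA-stimulated fresh human PBLs were infected with clinical HIV-1 isolate WEJO in the presence of drug. Culture supernatants were assayed for RT and/or p24 by antigen-capture ELISA to give EC₅₀.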

[23] = tested on: U-937; assay: Effective concentration required for antiviral activity against Macrophage cell line of U937 cells of Human by XTT assay; type: functional, cell-based; in short: as §1
[24] = tested on: Human immunodeficiency virus; assay: Effective concentration required for antiviral activity against HIV strain TP1 by XTT assay; type: functional, organism-based; settings: Human immunodeficiency virus 1; in short: as §2
[25] = tested on: M; assay: Effective concentration required for antiviral activity against M cell line of macrophage cells of Human by p24 ELISA
[26] = tested on: Human immunodeficiency virus; assay: Effective concentration required for antiviral activity against HIV strain RF by XTT assay; type: functional, organism-based; settings: Human immunodeficiency virus 1; in short: as §2

| SMILES | EC50 [1] [nM] | EC50 [2] [nM] | EC50 [3] [nM] | EC50 [4] [nM] | EC50 [5] [nM] | EC50 [6] [nM] | EC50 [7] [nM] | EC50 [8] [nM] | EC50 [9] [nM] | EC50 [10] [nM] | EC50 [11] [nM] | EC50 [12] [nM] | EC50 [13] [nM] | EC50 [14] [nM] | EC50 [15] [nM] | EC50 [16] [nM] | EC50 [17] [nM] | EC50 [18] [nM] | EC50 [19] [nM] | EC50 [20] [nM] | also measured |
| --- | --- | --- | --- | --- | --- | --- | --- | --- | --- | --- | --- | --- | --- | --- | --- | --- | --- | --- | --- | --- | --- |
| Cc1cn([C@H]2C[C@H](N=[N+]=[N-])[C@@H](CO)O2)c(=O)[nH]c1=O [ZIDOVUDINE] | 1 | 4 | 95 | 55 | 2 | 8 | 2 | 4 | 11 | 13 | 20 | 18 | 6 | 2 | 9 | 9 | 2 | 10 | > 100 | 85 | EC50 [21]: 3 nM; EC50 [22]: 29 nM; EC50 [23]: 30 nM; EC50 [24]: 6 nM; EC50 [25]: 15 nM |
| CC(C)CCCC(C)[C@H]1CC[C@H]2[C@@H]3CCC4C[C@@H](CCC=C(c5cc(Cl)c(O)c(C(=O)O)c5)c5cc(Cl)c(O)c(C(=O)O)c5)CC[C@]4(C)[C@H]3CC[C@]12C (stereo partly specified) | 6600 | 6800 | 5100 | 6100 | 2200 | 14400 | 2100 | 8800 | 6600 | 20600 | 80200 | 44800 | 69900 | 22500 | 6700 | 7100 | 4300 | 48100 | 6600 | 20000 | EC50 [26]: 1700 nM; EC50 [21]: 3400 nM; EC50 [22]: 44800 nM; EC50 [23]: 7400 nM; EC50 [24]: 6500 nM; EC50 [25]: 19700 nM |
